Source: ChEMBL document CHEMBL1126281, “Synthesis and dopaminergic activity of some 3-(1,2,3,6-tetrahydro-1-pyridylalkyl)indoles. A novel conformational model to explain structure-activity relationships” (J Med Chem, 1992)
pIC50, pKi: −log10 of the molar value.

How the values were obtained:
[1] = target: T1, D(2) dopamine receptor (Rattus norvegicus, UniProt P61169); test: Evaluated for its ability to displace tritiated receptor ligand in rat striatal membranes 3[H]spiperone, a dopamine antagonist; format: functional, cell membranes, Striatum, Membrane
[2] = tested on: Rattus norvegicus; test: Evaluated in vivo for its ability to induce contralateral rotational behavior in rats with unilateral, 6-hydroxy DA induced lesions of the substantia nigra at 3 mg/kg dosage orally; format: functional; conditions: route oral
Method in brief: (§1)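 Rats given a unilateral 6-hydroxydopamine injection into the substantia nigra (8 μg per rat) at least 1 month earlier. Drug was given orally or subcutaneously and contralateral turns were recorded. Totals are cumulative at 1 h or 2 h after dosing, reported as means ± SEM with n = 3-6 rats.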

[3] = target: T1, D(2) dopamine receptor; test: Evaluated for its ability to displace tritiated receptor ligand in rat striatal membranes [3H]ADTN, a dopamine agonist; format: functional, cell membranes, Striatum, Membrane
[4] = tested on: Rattus norvegicus; test: Compound was evaluated for D2 dopaminergic activity measured as total contralateral turns after 2 hr at a dose of 3 mg/kg peroral administration.; format: functional; conditions: route oral; method in brief: as §1
[5] = tested on: Rattus norvegicus; test: Compound was evaluated for D2 dopaminergic activity measured as total contralateral turns after 2 hr at a dose of 0.1 mg/kg peroral administration.; format: functional; conditions: route oral; method in brief: as §1
[6] = tested on: Rattus norvegicus; test: Compound was evaluated for D2 dopaminergic activity measured as total contralateral turns after 1 hr at a dose of 1 mg/kg peroral administration.; format: functional; conditions: route oral; method in brief: as §1
[7] = tested on: Rattus norvegicus; test: Compound was evaluated for D2 dopaminergic activity measured as total contralateral turns after 2 hr at a dose of 0.3 mg/kg peroral administration.; format: functional; conditions: route oral; method in brief: as §1
[8] = tested on: Rattus norvegicus; test: Compound was evaluated for D2 dopaminergic activity measured as total contralateral turns after 1 hr at a dose of 3 mg/kg peroral administration.; format: functional; conditions: route oral; method in brief: as §1
[9] = tested on: Rattus norvegicus; test: Compound was evaluated for D2 dopaminergic activity measured as total contralateral turns after 2 hr at a dose of 0.1 mg/kg administered subcutaneously.; format: functional; conditions: route subcutaneous; method in brief: as §1
[10] = tested on: Rattus norvegicus; test: Compound was evaluated for D2 dopaminergic activity measured as total contralateral turns after 1 hr at a dose of 0.3 mg/kg peroral administration.; format: functional; conditions: route oral; method in brief: as §1
[11] = tested on: Rattus norvegicus; test: compound was evaluated for increase striatal acetyl choline (AcCh) concentration in intact rat administered subcutaneously.; format: functional; conditions: sc
[12] = tested on: Rattus norvegicus; test: Compound was evaluated for D2 dopaminergic activity measured as total contralateral turns after 1 hr at a dose of 0.1 mg/kg peroral administration.; format: functional; conditions: route oral; method in brief: as §1
[13] = tested on: Rattus norvegicus; test: Compound was evaluated for D2 dopaminergic activity measured as total contralateral turns after 2 hr at a dose of 0.03 mg/kg administered subcutaneously.; format: functional; conditions: route subcutaneous; method in brief: as §1
[14] = tested on: Rattus norvegicus; test: Compound was evaluated for D2 dopaminergic activity measured as total contralateral turns after 2 hr at a dose of 1 mg/kg peroral administration.; format: functional; conditions: route oral; method in brief: as §1
[15] = target: T1, D(2) dopamine receptor; test: Compound was evaluated for its ability to displace tritiated receptor ligand in rat striatal membranes 3[H]spiperone, a dopamine antagonist; format: functional, cell membranes, Striatum, Membrane
Method in brief: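 Rat striatal membranes (0.3–1.0 mg protein/mL) with 0.1 nmol/l [³H]spiperone in 50 mmol Tris/HCl, pH 7.7, plus 0.1% ascorbic acid. Incubated 15 min at 37 °C, stopped by rapid filtration and three ice-cold washes. Nonspecific binding was defined with 1 μmol/L (+)-butaclamol. Values are means ± SD of 2-4 independent determinations, with triplicates per concentration.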

[16] = tested on: Rattus norvegicus; test: Compound was evaluated for D2 dopaminergic activity measured as total contralateral turns after 1 hr at a dose of 0.1 mg/kg administered subcutaneously.; format: functional; conditions: route subcutaneous; method in brief: as §1
[17] = tested on: Rattus norvegicus; test: Compound was evaluated for D2 dopaminergic activity measured as total contralateral turns after 1 hr at a dose of 0.03 mg/kg administered subcutaneously.; format: functional; conditions: route subcutaneous; method in brief: as §1
[18] = tested on: Rattus norvegicus; test: Compound was evaluated for D2 dopaminergic activity measured as total contralateral turns expressed as mean after 1 hr at a dose of 3 mg/kg peroral administration.; format: functional; conditions: route oral; method in brief: as §1
[19] = tested on: Rattus norvegicus; test: Compound was evaluated for D2 dopaminergic activity measured as total contralateral turns expressed as mean after 2 hr at a dose of 0.3 mg/kg administered subcutaneously; format: functional; conditions: route subcutaneous; method in brief: as §1
[20] = tested on: Rattus norvegicus; test: Compound was evaluated for D2 dopaminergic activity measured as total contralateral turns expressed as mean after 2 hr at a dose of 0.3 mg/kg peroral administration.; format: functional; conditions: route oral; method in brief: as §1
[21] = tested on: Rattus norvegicus; test: Compound was evaluated for D2 dopaminergic activity measured as total contralateral turns expressed as mean after 2 hr at a dose of 0.1 mg/kg administered subcutaneously; format: functional; conditions: route subcutaneous; method in brief: as §1
[22] = tested on: Rattus norvegicus; test: Compound was evaluated for D2 dopaminergic activity measured as total contralateral turns expressed as mean after 2 hr at a dose of 1 mg/kg peroral administration; format: functional; conditions: route oral; method in brief: as §1
[23] = tested on: Rattus norvegicus; test: Compound was evaluated for D2 dopaminergic activity measured as total contralateral turns expressed as mean after 2 hr at a dose of 3 mg/kg peroral administration.; format: functional; conditions: route oral; method in brief: as §1
[24] = target: T1, D(2) dopamine receptor; test: Compound was evaluated for its ability to displace tritiated receptor ligand in rat striatal membranes [3H]ADTN, a dopamine agonist; format: functional, cell membranes, Striatum, Membrane
[25] = tested on: Rattus norvegicus; test: Compound was evaluated for D2 dopaminergic activity measured as total contralateral turns expressed as mean after 1 hr at a dose of 0.1 mg/kg administered subcutaneously; format: functional; conditions: route subcutaneous; method in brief: as §1
[26] = tested on: Rattus norvegicus; test: Compound was evaluated for D2 dopaminergic activity measured as total contralateral turns expressed as mean after 1 hr at a dose of 0.3 mg/kg administered subcutaneously; format: functional; conditions: route subcutaneous; method in brief: as §1
[27] = tested on: Rattus norvegicus; test: Compound was evaluated for D2 dopaminergic activity measured as total contralateral turns expressed as mean after 1 hr at a dose of 0.3 mg/kg peroral administration.; format: functional; conditions: route oral; method in brief: as §1
[28] = tested on: Rattus norvegicus; test: Compound was evaluated for increase striatal acetyl choline (AcCh) concentration in intact rat administered subcutaneously.; format: functional; conditions: sc
[29] = tested on: Rattus norvegicus; test: Compound was evaluated for D2 dopaminergic activity measured as total contralateral turns expressed as mean after 1 hr at a dose of 1 mg/kg peroral administration; format: functional; conditions: route oral; method in brief: as §1

T1 sequence (P61169 whole entry): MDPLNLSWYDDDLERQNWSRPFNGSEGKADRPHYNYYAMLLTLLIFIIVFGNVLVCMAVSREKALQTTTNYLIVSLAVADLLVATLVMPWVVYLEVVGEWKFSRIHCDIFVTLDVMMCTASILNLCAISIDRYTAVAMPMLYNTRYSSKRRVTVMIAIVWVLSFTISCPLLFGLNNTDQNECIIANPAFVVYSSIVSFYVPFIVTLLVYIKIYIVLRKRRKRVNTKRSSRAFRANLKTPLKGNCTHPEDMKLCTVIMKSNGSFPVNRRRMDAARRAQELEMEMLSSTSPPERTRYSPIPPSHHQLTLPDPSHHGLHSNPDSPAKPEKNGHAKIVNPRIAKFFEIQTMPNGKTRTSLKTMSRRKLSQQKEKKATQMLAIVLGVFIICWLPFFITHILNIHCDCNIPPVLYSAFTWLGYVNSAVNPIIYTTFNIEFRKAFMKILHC

Structure (SMILES)	pIC50 [1]	Turns/first hour [2]	pKi [3]	further results
C1=C(c2ccccc2)CCN(CCc2c[nH]c3ccccc23)C1	7.00	<50	7.09	
Clc1ccc2[nH]cc(CCCCN3CC=C(c4ccccc4)CC3)c2c1	7.30	<50	8.51	
C1=C(c2ccccc2)CCN(CCCCCCc2c[nH]c3ccccc23)C1	7.40	<100	8.37	
COc1ccc2c(CCCCN3CC=C(c4ccccc4)CC3)c[nH]c2c1	8.05	792	8.74	
Oc1ccc2c(CCCCN3CC=C(c4ccccc4)CC3)c[nH]c2c1	8.10	786	8.60	
COc1ccc(C2=CCN(CCCCc3c[nH]c4ccccc34)CC2)cc1	6.15	<50	7.39	
Fc1ccc2[nH]cc(CCCCN3CC=C(c4ccccc4)CC3)c2c1	8.00	552	8.80	
c1ccc(C2CCN(CCCCc3c[nH]c4ccccc34)CC2)cc1	< 7.00	<50	< 7.00	
Cc1[nH]c2ccccc2c1CCCCN1CC=C(c2ccccc2)CC1	7.30	318	8.27	
C1=CCN(CCCCc2c[nH]c3ccccc23)CC1	< 6.00	<100	< 6.00	
Clc1ccccc1C1=CCN(CCCCc2c[nH]c3ccccc23)CC1	7.00	<50	7.68	
Oc1ccc2[nH]cc(CCCCN3CC=C(c4ccccc4)CC3)c2c1 [ROXINDOLE]		948	9.06	Turns [4]: 2010; Turns [5]: 287; Turns [6]: 830; Turns [7]: 534; Turns [8]: 926; Turns [9]: 2246; Turns [10]: 397; ED50 [11]: > 30 mg/kg; Turns [12]: 251; Turns [13]: 718; Turns [14]: 1694; pIC50 [15]: 8.23; Turns [16]: 1132; Turns [17]: 399
Cn1cc(CCCCN2CC=C(c3ccccc3)CC2)c2ccccc21	7.00	121	7.82	
COc1ccc2[nH]cc(CCCCN3CC=C(c4ccccc4)CC3)c2c1	7.70	504	8.36	
C1=C(c2ccccc2)CCN(CCCCc2c[nH]c3ccccc23)C1	6.98	864		Turns [18]: 825; Turns [19]: 936; Turns [20]: 236; Turns [21]: 68; Turns [22]: 412; Turns [23]: 1731; pKi [24]: 8.19; Turns [25]: 44; Turns [26]: 422; Turns [27]: 99; ED50 [28]: > 3 mg/kg; Turns [29]: 201
C1=C(c2ccccc2)CCN(CCCc2c[nH]c3ccccc23)C1	7.30	~250	7.92	
Fc1ccc(C2=CCN(CCCCc3c[nH]c4ccccc34)CC2)cc1	7.05	<100	7.82	
C1=C(c2ccccc2)CCN(CCCCCc2c[nH]c3ccccc23)C1	7.22	<50	7.89	
Clc1ccc(C2=CCN(CCCCc3c[nH]c4ccccc34)CC2)cc1	7.00	100	7.34	
CN1CCc2cccc3c2[C@H]1Cc1ccc(O)c(O)c1-3 [APOMORPHINE]				Turns [17]: 1268; ED50 [28]: 0.28 mg/kg
Fc1ccccc1C1=CCN(CCCCc2c[nH]c3ccccc23)CC1	7.70	186	8.40	
